Data set [1] can be described thus: Prodrug conversion in sodium phosphate buffer using NAD(P)H as cofactor assessed as Bacillus amyloliquefaciens CAMR 0454 ywrO-mediated reduction by steady state kinetics analysis. The data set is classed as ADME.
For data set [2], the system named is Staphylococcus saprophyticus. The experiment in a line: Activity of Staphylococcus saprophyticus ATCC 15305 Ssap-NtrB assessed as residual activity measured for 10 mins at 3 degC by spectrophotometric analysis.
A short description of data set [3]: Prodrug conversion in Tris-HCl buffer assessed as Staphylococcus saprophyticus ATCC 15305 Ssap-NtrB-mediated reduction after 30 mins by HPLC analysis. The data set is classed as ADME. The following applies: 0.5 h. Put shortly:
(§1)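 CB1954 (1 mM final) or SN23862 (80 µM) was incubated in degassed 50 mM Tris-Cl pH 7.0, kept anaerobic by nitrogen bubbling, with 50 µg/ml Ssap-NtrB and 3.4 mM NADPH for at least 30 min at 18–20 °C. Reactions were stopped with ice-cold methanol, held at −80 °C, then centrifuged. Products were resolved by reverse-phase C18 HPLC with an acetonitrile–water gradient. Detection was at 260/420 nm, or 390/450 nm for SN23862.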

The nature of data set [4]: Ratio of apparent Kcat to apparent Km for Staphylococcus saprophyticus ATCC 15305 Ssap-NtrB-mediated reduction by steady state kinetics analysis. The class given is ADME. Put shortly: (§2)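 Steady-state kinetics with purified His6-Ssap-NtrB used CB1954 at 0.05–4 mM or a series of SN23862 concentrations in 50 mM Tris-Cl pH 7.0 containing 4% DMSO. Parameters came from nonlinear Michaelis–Menten fitting. One unit is defined as 1 µmol substrate converted per min, and specific activity was expressed per mg active enzyme.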

Data set [5] relates to Staphylococcus saprophyticus. The experiment in a line: Activity of Staphylococcus saprophyticus ATCC 15305 Ssap-NtrB assessed as residual activity measured for 10 mins at 15 degC by spectrophotometric analysis.
Data set [6] can be described thus: Prodrug conversion in Tris-HCl buffer assessed as Staphylococcus saprophyticus ATCC 15305 Ssap-NtrB-mediated reduction by steady state kinetics analysis. The data set is classed as ADME. The following applies: for Km: read-out: Km(app). Put shortly: as §2
Data set [7] is described as follows: Prodrug conversion in Tris-HCl buffer using NADH as cofactor assessed as Escherichia coli NfsB-mediated reduction by steady state kinetics analysis. The data set is classed as ADME. The following applies: for Km: read-out: Km(app).
Data set [8] can be described thus: Prodrug conversion in Tris-HCl buffer using NADPH as cofactor assessed as Escherichia coli NfsB-mediated reduction by steady state kinetics analysis. The class given is ADME. The following applies: for Km: read-out: Km(app).
The nature of data set [9]: Ratio of apparent Kcat/apparent Km for Escherichia coli NfsB to apparent Kcat/apparent Km for Staphylococcus saprophyticus ATCC 15305 Ssap-NtrB. The class given is ADME.
Data set [10] in a line: Ratio of apparent Kcat to apparent Km for Escherichia coli NfsB-mediated prodrug conversion using NADH as cofactor by steady state kinetics analysis. The data set is classed as ADME.
The nature of data set [11]: Ratio of apparent Kcat to apparent Km for Escherichia coli NfsB-mediated prodrug conversion using NADPH as cofactor by steady state kinetics analysis. The data set is classed as ADME.
The nature of data set [12]: Ratio of apparent Kcat to apparent Km for Escherichia coli AzoR-mediated prodrug conversion using NADH as cofactor by steady state kinetic analysis. The data set is classed as ADME.
Data set [13] can be described thus: Prodrug conversion in buffer using NADH as cofactor assessed as Escherichia coli AzoR-mediated reduction by steady state kinetics analysis. The class given is ADME.
The nature of data set [14]: Ratio of apparent Kcat to apparent Km for Bacillus amyloliquefaciens CAMR 0454 ywrO-mediated prodrug conversion using NADPH as cofactor by steady state kinetic analysis. The data set is classed as ADME.
A short description of data set [15]: Prodrug conversion in buffer using NADPH as cofactor assessed as Escherichia coli NfsA-mediated reduction by steady state kinetics analysis. The data set is classed as ADME.
The nature of data set [16]: Prodrug conversion in Tris-HCl buffer assessed as Staphylococcus saprophyticus ATCC 15305 Ssap-NtrB-mediated [5-(aziridin-1-yl)-2-hydroxyamino-4-nitrobenzamide] formation after 30 mins by HPLC analysis. The following applies: 0.5 h. The class given is ADME. Put shortly: as §1
Data set [17] in a line: Ratio of apparent Kcat to apparent Km for Escherichia coli AzoR-mediated prodrug conversion using NADPH as cofactor by steady state kinetic analysis. The class given is ADME.
Data set [18] can be described thus: Prodrug conversion in buffer using NADPH as cofactor assessed as Escherichia coli AzoR-mediated reduction by steady state kinetics analysis. The data set is classed as ADME.
A short description of data set [19]: Prodrug conversion in sodium phosphate buffer using NADPH as cofactor assessed as Bacillus amyloliquefaciens CAMR 0454 ywrO-mediated reduction by steady state kinetics analysis. The class given is ADME.
Data set [20] in a line: Ratio of apparent Kcat to apparent Km for Escherichia coli NfsA-mediated prodrug conversion using NADPH as cofactor by steady state kinetic analysis. The class given is ADME.
The nature of data set [21]: Prodrug conversion in Tris-HCl buffer assessed as Staphylococcus saprophyticus ATCC 15305 Ssap-NtrB-mediated [5-(aziridin-1-yl)-4-hydroxyamino-2-nitrobenzamide] formation after 30 mins by HPLC analysis. The data set is classed as ADME. The following applies: 0.5 h. Put shortly:
as §1

Data set [22] is described as follows: Ratio of apparent Km for Escherichia coli NfsB-mediated prodrug conversion to apparent Km for Staphylococcus saprophyticus ATCC 15305 Ssap-NtrB-mediated prodrug conversion. The class given is ADME.

Usually Km stands for the substrate concentration at which the rate is half of its maximum. Turning to `NC(=O)c1cc(N(CCCl)CCCl)c([N+](=O)[O-])cc1[N+](=O)[O-]`, the Drug metabolism result in data set [1] is given as “Not Active”; in data set [3], “Active”. Also, the Activity in data set [2] and in data set [5] was 60% in each case. Also, in [4], the Kcat/Km worked out at 9350 M⁻¹ s⁻¹. Also, the “Kcat(app)” value in data set [6] was determined as 0.77 s⁻¹. Moreover, in [6], the Km was determined as 82.4 µM.
Turning to `NC(=O)N/N=C/c1ccc([N+](=O)[O-])o1` [NITROFURAZONE], the results for the “Kcat(app)” value in data set [7], in data set [8] and in data set [6] were 10.7 s⁻¹, 10.5 s⁻¹ and 2.2 s⁻¹, respectively. Moreover, the Km in data set [7] was determined as 160 µM; in [8], 170 µM; in data set [6] it was 49.8 µM. Also, the Ratio in data set [9] is given as 1.4. In addition, the results for the Kcat/Km in data set [10], in data set [4] and in data set [11] were 66875 M⁻¹ s⁻¹, 44180 M⁻¹ s⁻¹ and 61764 M⁻¹ s⁻¹, respectively.
Turning to `NC(=O)c1cc(N2CC2)c([N+](=O)[O-])cc1[N+](=O)[O-]` [TRETAZICAR], the “Kcat(app)” value was determined as 62 s⁻¹ in [7]; 0.15 s⁻¹ in [13]; 26 s⁻¹ in [8]; 16 s⁻¹ in [15]; 0.15 s⁻¹ in data set [18]; 2.26 s⁻¹ in [6]. The “Kcat(app)” value in [19] is 8.2 s⁻¹. Besides, the Km in data set [7] was 11000 µM; in data set [13] (read-out: Km(app)), 6600 µM; in [8], 3600 µM; in data set [15] (read-out: Km(app)) it was 220 µM; in data set [18] (read-out: Km(app)), 1400 µM; in [6], 1070 µM. In addition, the Km in data set [19] (read-out: Km(app)) came to 618 µM. Moreover, the Kcat/Km in data set [12] worked out at 23 M⁻¹ s⁻¹; in data set [14], 13268 M⁻¹ s⁻¹; in [10], 5600 M⁻¹ s⁻¹; in data set [4] it was 2120 M⁻¹ s⁻¹; in [17], 110 M⁻¹ s⁻¹; in data set [11] it was 7300 M⁻¹ s⁻¹. The Kcat/Km in data set [20] worked out at 73000 M⁻¹ s⁻¹. Besides, the Activity in [2] and in data set [5] was 55% throughout. The Drug metabolism entry in data set [16] and in data set [21] was “Active” each time. For the same compound, the Ratio in data set [22] turned out to be 20.

These data come from ChEMBL document CHEMBL2203131, “An unusually cold active nitroreductase for prodrug activations” (Bioorg Med Chem, 2012).
